The test system of experiment [1] is 1A9. Kind of experiment: Cytotoxicity against paclitaxel-resistant human 1A9 cells at 10 uM after 3 days by SRB assay. The class given is functional. The conditions noted are these: for inhibition at 10 µM: 1A9, 72 h.
In experiment [2] the test system is 1A9. Briefly: Cytotoxicity against human 1A9 cells at 10 uM after 3 days by SRB assay. The class given is functional, cell-based.
In experiment [3] the test system is A549. Kind of experiment: Cytotoxicity against human A549 cells after 3 days by SRB assay. Format: functional, cell-based. As to conditions: A549, 72 h. The gist of the method: (§1)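 Freshly trypsinized cells were seeded at 1500-7500 cells per well with test compound added from DMSO-diluted stock and cultured for 3 days. Attached cells were fixed with cold 50% trichloroacetic acid, stained with 0.4% sulforhodamine B, and the bound dye was solubilized and read at 562 nm. IC50 is the concentration giving a 50% drop in absorbance, or growth, relative to untreated cells.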

Experiment [4] concerns KB. Briefly: Cytotoxicity against vincristine-resistant human KBVIN cells at 10 uM after 3 days by SRB assay. The class given is functional.
The subject of experiment [5] is 1A9. Kind of experiment: Cytotoxicity against paclitaxel-resistant human 1A9 cells after 3 days by SRB assay. The class given is functional, cell-based. As to conditions: 1A9, 72 h. The gist of the method:
as §1

Experiment [6] is described as follows: (§2) Cytotoxicity against human U87MG cells at 10 uM after 3 days by SRB assay. The class given is functional, U-87MG ATCC. The conditions noted are these: U-87 MG, 72 h.
Experiment [7] concerns MCF7. Kind of experiment: Cytotoxicity against human MCF7 cells at 10 uM after 3 days by SRB assay. Format: functional. The conditions noted are these: MCF7, 72 h.
Experiment [8] can be described thus: Cytotoxicity against human U87MG cells after 3 days by SRB assay. Format: functional, cell-based, U-87MG ATCC. As to conditions: U-87 MG, 72 h. The gist of the method: as §1
The subject of experiment [9] is MCF7. Briefly: Cytotoxicity against human MCF7 cells after 3 days by SRB assay. Format: functional, cell-based. The conditions noted are these: MCF7, 72 h. The essentials:
as §1

For experiment [10], the system named is A549. Briefly: Cytotoxicity against human A549 cells at 10 uM after 3 days by SRB assay. Format: functional.
In experiment [11] the test system is CAKI-1. Briefly: Cytotoxicity against human Caki1 cells at 10 uM after 3 days by SRB assay. The class given is functional. The conditions noted are these: for inhibition at 10 µM: CAKI-1, 72 h.
In experiment [12] the test system is HOS. Briefly: Cytotoxicity against human HOS cells at 10 uM after 3 days by SRB assay. The class given is functional, cell-based.
The subject of experiment [13] is KB. Briefly: Cytotoxicity against etoposide-resistant human KB cells at 10 uM after 3 days by SRB assay. The class given is functional.
For experiment [14], the system named is KB. Kind of experiment: Cytotoxicity against camptothecin-resistant human KB cells at 10 uM after 3 days by SRB assay. The class given is functional, cell-based.
The subject of experiment [15] is KB. Briefly: Cytotoxicity against human KB cells at 10 uM after 3 days by SRB assay. Format: functional.
The test system of experiment [16] is HOS. Kind of experiment: Cytotoxicity against human HOS cells after 3 days by SRB assay. The class given is functional, cell-based. The conditions noted are these: 72 h. The essentials:
as §1

The subject of experiment [17] is KB. Briefly: Cytotoxicity against camptothecin-resistant human KB cells after 3 days by SRB assay. The class given is functional, cell-based. The conditions noted are these: 72 h. The essentials: as §1
The subject of experiment [18] is KB. Briefly: Cytotoxicity against etoposide-resistant human KB cells after 3 days by SRB assay. The class given is functional, cell-based. As to conditions: 72 h. The essentials: as §1
Experiment [19] deals with KB. Briefly: Cytotoxicity against human KB cells after 3 days by SRB assay. The class given is functional, cell-based. As to conditions: 72 h. The essentials:
as §1

In experiment [20] the test system is 1A9. Briefly: Cytotoxicity against human 1A9 cells after 3 days by SRB assay. The conditions noted are these: 1A9, 72 h. Format: functional, cell-based. The gist of the method:
as §1

Experiment [21] can be described thus: Cytotoxicity against vincristine-resistant human KBVIN cells after 3 days by SRB assay. The class given is functional, cell-based. As to conditions: 72 h. The gist of the method:
as §1

Experiment [22] concerns CAKI-1. Kind of experiment: Cytotoxicity against human Caki1 cells after 3 days by SRB assay. The class given is functional, cell-based. As to conditions: CAKI-1, 72 h. The essentials:
as §1

In a further experiment the test system is U-87MG ATCC. The experiment is described as §2. The class given is functional.

Activity calls are given as the source filed them. The calls are words filed in the database; no cut-off is given here. Where only a bound is given, the exact number is not on record here.

On to `C=C(C)C(O)CC1=C(OC)C(=O)c2c(OC)cccc2C1=O` (configuration not stated) [LANTALUCRATIN D], for which the inhibition at 10 µM worked out at 14% in the experiment on 1A9 [1]; 8% in experiment [6]; 20% in the experiment on MCF7 [7]; 7% in the experiment on A549 [10] (A549, 72 h). In addition, the result in the experiment on 1A9 [2], with KB [4], in the experiment with CAKI-1 [11], in the experiment with HOS [12], with KB [13] and in the experiment on KB [14] was inactive. Also, in the experiment with KB [15], the result was inactive. Besides, the IC50 (with A549 [3]; with 1A9 [5]; in [8]; in the experiment with MCF7 [9]) was above 10 µM each time.

`C=C(C)C1CC2=C(O1)c1ccc(O)cc1C(=O)C2=O` (configuration not stated) [LANTALUCRATIN C]: the IC50 in the experiment with A549 [3] amounted to 6 µM; in the experiment on HOS [16], 4.7 µM; in the experiment on KB [17], 5.2 µM; in the experiment on 1A9 [5], 6.5 µM; with KB [18] it was 5.8 µM; in experiment [8], 7.3 µM. In addition, the IC50 came out at 6.9 µM with KB [19], 4.9 µM in the experiment with MCF7 [9], 9.4 µM with 1A9 [20] and 6.3 µM in experiment [21].

Turning to `C=C(C)C1CC2=C(O1)c1cccc(O)c1C(=O)C2=O` (configuration not stated) [LANTALUCRATIN B], the IC50 with A549 [3] was determined as 1.8 µM; in the experiment with HOS [16], 2.5 µM; with KB [17] it was 1 µM; in the experiment with 1A9 [5], 2.1 µM; with KB [18], 2.1 µM; in [8], 1.9 µM. Besides, the IC50 in the experiment on KB [19] is 2.3 µM; in the experiment with MCF7 [9] it was 1 µM; in the experiment on CAKI-1 [22], above 5 µM; in the experiment on 1A9 [20], 1.5 µM; in experiment [21] it was 2.4 µM. The same compound had an inhibition at 10 µM with CAKI-1 [11] of 16%.

For `C=C(C)C(O)CC1=C(OC)C(=O)c2cc(OC)c(O)c(O)c2C1=O` (configuration not stated) [LANTALUCRATIN F], the result in the experiment on 1A9 [1], in the experiment with 1A9 [2], in the experiment with KB [4], in the experiment with U-87MG ATCC, in the experiment with A549 [10] and with HOS [12] was inactive. The outcome in the experiment with KB [13], in the experiment on KB [14] and with KB [15] was inactive. The inhibition at 10 µM in the experiment on MCF7 [7] was found to be 9%; in the experiment with CAKI-1 [11], 13%. Also, the IC50 in the experiment on MCF7 [9] and in the experiment on CAKI-1 [22] was above 10 µM throughout.

Turning to `C=C(C)C1CC2=C(O1)c1cccc(OC)c1C(=O)C2=O` (configuration not stated) [LANTALUCRATIN A], the inhibition at 10 µM in the experiment with 1A9 [1] was determined as 45%; in the experiment on KB [4] (72 h) it was 17%; in the experiment with KB [13] (72 h) it was 43%; in the experiment on KB [15] (72 h), 46%. Also, the IC50 was 3.3 µM in the experiment with A549 [3]; 4.8 µM in the experiment on HOS [16]; 2.1 µM in the experiment with KB [17]; above 5 µM in the experiment with 1A9 [5]; above 5 µM in the experiment with KB [18]; 4.7 µM in [8]. For the same compound, the IC50 is above 5 µM with KB [19], 1.6 µM with MCF7 [9], 3.9 µM in the experiment with 1A9 [20] and above 5 µM in [21]. Further, the result in the experiment on CAKI-1 [11] was inactive.

Consider `C=C(C)C1CC2=C(O1)C(=O)c1ccccc1C2=O` (stereo not drawn) [DEHYDROISO-ALPHA-LAPACHONE], for which the IC50 with A549 [3] turned out to be 6.4 µM; with HOS [16], 3.6 µM; in the experiment with KB [17] it was 3.2 µM; with 1A9 [5], 2.8 µM; in the experiment with KB [18], 3.5 µM; in [8], 2.6 µM. Further, the IC50 is 4.1 µM in the experiment on KB [19]; 1.2 µM with MCF7 [9]; above 10 µM in the experiment on CAKI-1 [22]; 2.6 µM with 1A9 [20]; 5.7 µM in experiment [21]. Besides, the inhibition at 10 µM with CAKI-1 [11] worked out at 26%.

`C=C(C)C1CC2=C(O1)c1ccccc1C(=O)C2=O` (configuration not stated): the IC50 amounted to 2.7 µM in the experiment on A549 [3]; 4 µM in the experiment with HOS [16]; 2.2 µM with KB [17]; 2.3 µM in the experiment on 1A9 [5]; 3 µM with KB [18]; 3.4 µM in experiment [8]. Further, the IC50 was 3 µM in the experiment on KB [19]; 1.2 µM with MCF7 [9]; 9.6 µM with CAKI-1 [22]; 2.1 µM in the experiment with 1A9 [20]; 3.9 µM in experiment [21].

On to `CC1(C)CCC2=C(O1)c1ccccc1C(=O)C2=O` [LAPACHONE], for which the IC50 in the experiment with A549 [3] was determined as 1.5 µM; with HOS [16], 1.4 µM; in the experiment on KB [17] it was 1 µM; in the experiment with 1A9 [5], 0.8 µM; with KB [18] it was 1.8 µM; in experiment [8], 2 µM. In addition, the IC50 was 1.2 µM in the experiment on KB [19]; 0.8 µM with MCF7 [9]; above 5 µM with CAKI-1 [22]; 0.8 µM with 1A9 [20]; 2.2 µM in experiment [21]. Also, the inhibition at 10 µM with CAKI-1 [11] was found to be 42%.

As to `C=C(C)C(O)CC1=C(OC)C(=O)c2c(OC)ccc(O)c2C1=O` (configuration not stated) [LANTALUCRATIN E], the IC50 with A549 [3] was 8.7 µM; in the experiment with HOS [16], 8.7 µM; in the experiment on 1A9 [5] it was 2.5 µM; in experiment [8], 7 µM; in the experiment on MCF7 [9], 5.5 µM; with CAKI-1 [22], above 10 µM. Further, half-maximal inhibition with 1A9 [20] (IC50) was put at 1.3 µM. For the same compound, the outcome with KB [4], with KB [13], with KB [14] and in the experiment with KB [15] was inactive. Moreover, at 10 µM the inhibition in the experiment with CAKI-1 [11] was 8%.

For the origin of these results see ChEMBL document CHEMBL1151231, “Antitumor agents. 233. Lantalucratins A-F, new cytotoxic naphthoquinones from Lantana involucrata” (J Nat Prod, 2004).
